Measured values from paper PMC3472128 (Structure (London, England : 1993), 2012).

System: HA-YAP
Assay: Immunoprecipitation of Smad7 with HA-YAP in HEK293T cells
Type: cell-based, human
Details: full-length Smad7 wild type or variants with HA-YAP
Summary of the method: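 HEK293T cells were transfected with epitope-tagged constructs (HA-YAP with full-length Smad7 wild type or variants) and treated where indicated with TGF-β1 at 100 pM. Lysates were immunoprecipitated with anti-Flag antibody, then immunoblotted with antibodies against the tags.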

B1: S206A: Smad7 mutant S206A, flag epitope-tagged plasmid expressed in HEK293T (protein, UniProt O15105 1-426, looked up, variant S206A)
chain: MFRTKRSALVRRLWRSRAPGGEDEEEGAGGGGGGGELRGEGATDSRAHGAGGGGPGRAGCCLGKAVRGAKGHHHPHPPAAGAGAAGGAEADLKALTHSVLKKLKERQLELLLQAVESRGGTRTACLLLPGRLDCRLGPGAPAGAQPAQPPSSYSLPLLLCKVFRWPDLRHSSEVKRLCCCESYGKINPELVCCNPHHLSRLCELEAPPPPYSRYPMDFLKPTADCPDAVPSSAETGGTNYLAPGGLSDSQLLLEPGDRSHWCVVAYWEEKTRVGRLYCVQEPSLDIFYDLPQGNGFCLGQLNSDNKSQLVQKVRSKIGCGIQLTREVDGVWVYNRSSYPIFIKSATLDNPDSRTLLVHKVFPGFSIKAFDYEKAYSLQRPNDHEFMQQPWTGFTVQISFVKGWGQCYTRQFISSCPCWLEVIFNSR
modifications: full-length FLAG tag
With B1 the “binding to HA-YAP in immunoprecipitation” value was “binding is observed”.
